The source made the active and inactive calls. The rule behind the calls is not given here.
What was measured:
[1] = Antiproliferative activity against p21-/- human 80S14 cells; type: functional, cell-based
[2] = test system: HCT-116; assay: Antiproliferative activity against p21+/+ human HCT116 cells; type: functional, cell-based
[3] = test system: LoVo; assay: Antiproliferative activity against human LoVo cells; type: functional, cell-based
[4] = test system: SW-620; assay: Antiproliferative activity against human SW620 cells; type: functional, cell-based
[5] = test system: DLD-1; assay: Antiproliferative activity against human DLD1 cells; type: functional, cell-based
[6] = test system: HT-29; assay: Antiproliferative activity against human HT-29 cells; type: functional, cell-based
[7] = Binding affinity to tubulin
Summary of the method: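 Binding was read by the fluorescence change of compound and tubulin tryptophan residues on binding, using unlabelled tubulin with intrinsic tryptophan fluorescence as reporter. KD was derived from this signal.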

[8] = Induction of oligomerization of tubulin
[9] = Plasma concentration in mouse at 50 mg/kg, po after 1 hr; type: ADME, organism-based; set-up: dose 50 mg/kg, route oral
Summary of the method: (§1)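 Nude mice were dosed orally at 50 mg/kg. Blood was sampled at 1 and 4 h, and plasma levels were reported in […].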

[10] = Plasma concentration in mouse at 50 mg/kg, po after 4 hrs; type: ADME, organism-based; set-up: dose 50 mg/kg, route oral; summary of the method: as §1
[11] = test system: LoVo; assay: Anticancer activity against human LoVo cells xenografted mouse at 30 mg/kg, po administered 20 days measured on day 21 relative to control; type: functional
Summary of the method: (§2)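 Female athymic nu/nu mice were given 1×10^7 LoVo cells SC in the flank. Cells were cultured in RPMI with 10% FBS. At 90–120 mg tumour mass (day zero), mice were randomised 5 per group. Tumour mass was calculated as (length×width²)/2 every 7 days and expressed as relative growth versus day zero, treated versus control. Student t-test was run on log relative growth, with significance at p≤0.05.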

[12] = test system: LoVo; assay: Anticancer activity against human LoVo cells xenografted mouse at 50 mg/kg, po administered 20 days measured on day 21 relative to control; type: functional; summary of the method: as §2

Row | Structure (SMILES) | IC50 [1] [nM] | IC50 [2] [nM] | further results
1 | CC(C)CNC(=O)c1cccc(-c2ccnc3c(C(=O)c4cccs4)cnn23)c1 | 400 | 5700 | IC50 [3]: 150 nM; IC50 [4]: 150 nM; IC50 [5]: 60 nM; IC50 [6]: 150 nM
2 | CC(C)CC(=O)Nc1ccc(Cl)c(-c2ccnc3c(C(=O)c4cccs4)cnn23)c1 | 2800 | 20000 | 
3 | CC(C)CC(=O)Nc1cc(-c2ccnc3c(C(=O)c4cccs4)cnn23)cs1 | 7800 | > 20000 | 
4 | COc1ccc(-c2ccnc3c(C(=O)c4cccs4)cnn23)cc1NC(=O)CC(C)C | 6400 | 19000 | 
5 | CC(C)CC(=O)Nc1cc(-c2ccnc3c(C(=O)c4cccs4)cnn23)ccc1F | 89 | 3200 | IC50 [3]: 15 nM; IC50 [4]: 15 nM; IC50 [5]: 16 nM; IC50 [6]: 16 nM; Kd [7]: 2500 nM; Activity [8]: inactive; concentration at 1 h [9]: 110 ng/mL; concentration at 4 h [10]: 40 ng/mL; T/C [11]: 57%; T/C [12]: 24%
6 | CC(C)CC(=O)Nc1cc(-c2ccnc3c(C(=O)c4cccs4)cnn23)ccc1Cl | 430 | 8800 | 
7 | CC(C)NC(=O)c1cccc(-c2ccnc3c(C(=O)c4cccs4)cnn23)c1 | 680 | > 13000 | 
8 | CC(C)NC(=O)Nc1cccc(-c2ccnc3c(C(=O)c4cccs4)cnn23)c1 | 89 |  | 
9 | CCCCNC(=O)c1cccc(-c2ccnc3c(C(=O)c4cccs4)cnn23)c1 | 340 | 5300 | 
10 | CC(CC(=O)Nc1cc(-c2ccnc3c(C(=O)c4cccs4)cnn23)ccc1F)C(F)(F)F (stereo unspecified) | 120 | 2500 | 
11 | CC(C)(C)CCNc1cccc(-c2ccnc3c(C(=O)c4cccs4)cnn23)c1 | 550 | 4800 | 
12 | Cc1ccc(-c2ccnc3c(C(=O)c4cccs4)cnn23)cc1NC(=O)CC(C)C | 1000 | 9200 | 
13 | CC(C)NC(=O)Nc1cc(-c2ccnc3c(C(=O)c4cccs4)cnn23)ccc1F | 41 | 5300 | IC50 [3]: 11 nM; IC50 [4]: 12 nM; IC50 [5]: 19 nM; IC50 [6]: 17 nM; concentration at 1 h [9]: 14 ng/mL; concentration at 4 h [10]: 8 ng/mL
14 | CC(C)CC(=O)Nc1ccc(-c2ccnc3c(C(=O)c4cccs4)cnn23)s1 | 2000 | > 20000 | IC50 [3]: 680 nM; IC50 [4]: 760 nM; IC50 [5]: 620 nM; IC50 [6]: 670 nM
15 | CC(C)OC(=O)Nc1cccc(-c2ccnc3c(C(=O)c4cccs4)cnn23)c1 | 51 |  | 
16 | CC(C)CCNc1cccc(-c2ccnc3c(C(=O)c4cccs4)cnn23)c1 | 770 | 5700 | IC50 [3]: 81 nM; IC50 [4]: 110 nM; IC50 [5]: 120 nM; IC50 [6]: 450 nM
17 | C/C=C/CNc1cccc(-c2ccnc3c(C(=O)c4cccs4)cnn23)c1 | 430 | 3800 | 
18 | O=C(NC1CCCC1)c1cccc(-c2ccnc3c(C(=O)c4cccs4)cnn23)c1 | 390 | 6800 | 
19 | CC(C)CC(=O)Nc1cncc(-c2ccnc3c(C(=O)c4cccs4)cnn23)c1 | 7600 | > 2600 | 
20 | CC(C)CC(=O)Nc1cccc(-c2ccnc3c(C(=O)c4cccs4)cnn23)c1 | 140 |  | Kd [7]: 4300 nM; Activity [8]: inactive
21 | CC(C)(C)CC(=O)Nc1cc(-c2ccnc3c(C(=O)c4cccs4)cnn23)ccc1F | 190 | 3700 | 
22 | O=C(Nc1ccccc1)c1cccc(-c2ccnc3c(C(=O)c4cccs4)cnn23)c1 | 310 | 5100 | 

Source: ChEMBL document CHEMBL1152747, “Synthesis, SAR study and biological evaluation of novel pyrazolo[1,5-a]pyrimidin-7-yl phenyl amides as anti-proliferative agents” (Bioorg Med Chem, 2009)
